Assay results taken from ChEMBL document CHEMBL4014310, “Selective IKur Inhibitors for the Potential Treatment of Atrial Fibrillation: Optimization of the Phenyl Quinazoline Series Leading to Clinical Candidate 5-[5-Phenyl-4-(pyridin-2-ylmethylamino)quinazolin-2-yl]pyridine-3-sulfonamide” (J Med Chem, 2017).

Legend:
[1] = Inhibition of calcium channel (unknown origin); parameters: species or system Homo sapiens
[2] = Inhibition of sodium channel (unknown origin); parameters: species or system Homo sapiens
[3] = Volume of distribution at steady state in mouse at 2 mg/kg, iv or 5 mg/kg, po; assay type: ADME, organism-based; conditions: in vivo, read-out: Vdss
How it was run: (§1)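 Single-dose PK in mouse and rat (2 mg/kg iv, 5 mg/kg po), cynomolgus monkey (1 mg/kg iv and po) and dog (0.1 mg/kg iv, 1 mg/kg po). Dosing vehicle was 1:4:5 EtOH/propylene glycol/PEG400. Parameters reported: clearance, Vss, half-life, Cmax, Tmax, AUC and oral bioavailability.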

[4] = Cmax in mouse at 2 mg/kg, iv or 5 mg/kg, po; assay type: ADME, organism-based; conditions: in vivo
How it was run: (§2)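 Single-dose PK study in mouse and rat (2 mg/kg iv, 5 mg/kg po), cynomolgus monkey (1 mg/kg iv and po) and dog (0.1 mg/kg iv, 1 mg/kg po). Dosing vehicle was 1:4:5 EtOH/propylene glycol/PEG400. Clearance, Vss, half-life, Cmax, Tmax, AUC (μM h) and oral %F were derived from plasma levels.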

[5] = AUC in mouse at 2 mg/kg, iv or 5 mg/kg, po; assay type: ADME, organism-based; conditions: in vivo; how it was run: as §2
[6] = Oral bioavailability in mouse at 5 mg/kg; assay type: ADME, organism-based; conditions: in vivo; how it was run: as §1
[7] = Oral bioavailability in rat at 5 mg/kg; assay type: ADME, organism-based; conditions: in vivo; how it was run: as §1
[8] = Clearance in cynomolgus monkey at 1 mg/kg, iv or 1 mg/kg, po; assay type: ADME, organism-based, Macaca fascicularis; conditions: in vivo; how it was run: as §2
[9] = Half life in cynomolgus monkey at 1 mg/kg, iv or 1 mg/kg, po; assay type: ADME, organism-based, Macaca fascicularis; conditions: in vivo; how it was run: as §2
[10] = Tmax in cynomolgus monkey at 1 mg/kg, iv or 1 mg/kg, po; assay type: ADME, organism-based, Macaca fascicularis; conditions: in vivo; how it was run: as §1
[11] = Oral bioavailability in cynomolgus monkey at 1 mg/kg using crystalline form; assay type: ADME, organism-based, Macaca fascicularis; conditions: in vivo
How it was run: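 Oral %F in cynomolgus monkey at 1 mg/kg po, with the compound given as a micronized crystalline suspension rather than the solution vehicle (iv reference dose 1 mg/kg).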

[12] = AUC in dog at 0.1 mg/kg, iv or 1 mg/kg, po; assay type: ADME, organism-based, Canis lupus familiaris; conditions: in vivo; how it was run: as §2
[13] = Oral bioavailability in dog at 1 mg/kg; assay type: ADME, organism-based, Canis lupus familiaris; conditions: in vivo; how it was run: as §1
Oryctolagus cuniculus [14] = assay: Antiatrial fibrillation activity in methoxamine-sensitised rabbit assessed as increase in atrial effective refractory period at 1 mg/kg, iv administered as 20 mins infusion relative to control; assay type: functional
How it was run: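 Rabbit, iv dosing at 1 or 3 mg/kg. AERP was measured at 10, 20 and 30 min time points as % prolongation, and plasma compound concentration was measured at the same time points and correlated with the AERP change.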

[15] = Plasma concentration in methoxamine-sensitised rabbit at 3 mg/kg, iv administered as 30 mins infusion; assay type: ADME, organism-based, Oryctolagus cuniculus
Oryctolagus cuniculus [16] = assay: Effect on ventricle effective refractory period in methoxamine-sensitised rabbit at 3 mg/kg, iv administered as 10 to 30 mins infusion; assay type: ADME, organism-based; conditions: in vivo
Oryctolagus cuniculus [17] = assay: Antiatrial fibrillation activity in methoxamine-sensitised rabbit assessed as increase in atrial effective refractory period at 0.17 mg/kg, iv administered as 1 min infusion relative to control; assay type: functional
How it was run: (§3)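 Rabbit, iv infusion of compound in DMF (0.17 mg/mL) with a 0.17 mg/kg maintenance dose. AERP was normalized to DMF vehicle, with time counted from the start of the maintenance infusion. Tissues were collected after 30 min. n = 3 rabbits; means ± standard error.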

Oryctolagus cuniculus [18] = assay: Antiatrial fibrillation activity in methoxamine-sensitised rabbit assessed as increase in atrial effective refractory period at 0.17 mg/kg, iv administered as 15 mins infusion relative to control; assay type: functional; how it was run: as §3
Oryctolagus cuniculus [19] = assay: Antiatrial fibrillation activity in methoxamine-sensitised rabbit assessed as increase in atrial effective refractory period at 0.17 mg/kg, iv administered as 30 mins infusion relative to control; assay type: functional; how it was run: as §3
Oryctolagus cuniculus [20] = assay: Antiatrial fibrillation activity in methoxamine-sensitised rabbit assessed as increase in atrial effective refractory period at 0.17 mg/kg, iv measured 15 mins post infusion relative to control; assay type: functional; how it was run: as §3
Oryctolagus cuniculus [21] = assay: Antiatrial fibrillation activity in methoxamine-sensitised rabbit assessed as increase in atrial effective refractory period at 0.17 mg/kg, iv measured 30 mins post infusion relative to control; assay type: functional; how it was run: as §3
Oryctolagus cuniculus [22] = assay: Antiatrial fibrillation activity in methoxamine-sensitised rabbit assessed as plasma concentration required to show increase in atrial effective refractory period at 0.17 mg/kg, iv administered as 15 mins infusion; assay type: functional, organism-based; how it was run: as §3
Canis familiaris = assay: Effect on QTc interval in pacing-induced mongrel dog heart failure model at 0.1 to 0.3 mg/kg, po; assay type: organism-based, Canis lupus familiaris; conditions: in vivo
How it was run: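 Simultaneous atrio-ventricular pacing dog model of atrial arrhythmia. Compound was given orally at 0.1 or 0.3 mg/kg in 10% EtOH/40% propylene glycol/50% PEG 400. AF inducibility was scored as mean number of AF inductions and total AF duration, with QTc monitored and plasma concentration measured. n = 7 control, 5 (0.1 mg/kg) and 6 (0.3 mg/kg) dogs.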

Plasma [23] = assay: Plasma concentration in pacing-induced mongrel dog heart failure model at 0.1 mg/kg, po; assay type: ADME, organism-based, Canis lupus familiaris; conditions: in vivo
How it was run: (§4)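 Simultaneous atrio-ventricular pacing dog model used to measure AF inducibility. Dogs were dosed orally at 0.1 mg/kg (n = 5) or 0.3 mg/kg (n = 6) in 10% EtOH/40% propylene glycol/50% PEG 400, and plasma concentration was measured alongside AF inductions and QTc.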

Plasma [24] = assay: Plasma concentration in pacing-induced mongrel dog heart failure model at 0.3 mg/kg, po; assay type: ADME, organism-based, Canis lupus familiaris; conditions: in vivo; how it was run: as §4
[25] = Solubility of the compound in pH 1 to 8 solution using crystalline form; assay type: physicochemical

## NS(=O)(=O)c1cncc(-c2nc(NCc3ccccn3)c3c(-c4ccccc4)cccc3n2)c1 [BMS-919373]
[1]
  IC50: > 10 µM
[2]
  IC50: > 10 µM
[3]
  Vd: 1.8 L/kg
[4]
  Cmax: 4000 nM
[5]
  AUC: 21 µM·h
[6]
  bioavailability: 100%
[7]
  bioavailability: 100%
[8]
  clearance: 3.2 mL/min/kg
[9]
  half-life: 4.6 h
[10]
  Tmax: 4.9 h
[11]
  bioavailability: 54%
[12]
  AUC: 590 µM·h
[13]
  bioavailability: 64%
Oryctolagus cuniculus [14]
  Activity: 10.6%
[15]
  concentration at 0.5 h: 3300 nM
Oryctolagus cuniculus [16]
  Activity: Non-Toxic
Oryctolagus cuniculus [17]
  Activity: 9.9%
Oryctolagus cuniculus [18]
  Activity: 11%
Oryctolagus cuniculus [19]
  Activity: 12.7%
Oryctolagus cuniculus [20]
  Activity: 9.5%
Oryctolagus cuniculus [21]
  Activity: 11.4%
Oryctolagus cuniculus [22]
  Cp: 0.16 µM
Canis familiaris
  Activity: Non-Toxic
Plasma [23]
  concentration: 470 nM
Plasma [24]
  concentration: 1840 nM
[25]
  solubility: Soluble
